Experimental data collected from several papers.
Lines come from different studies, so protocols differ.
Effect on: cell growth or viability

SMILES	cell line	technique	time	IC50 [nM]
O=C1CCC(N2C(=O)c3cccc4c(Cc5cnn(C6CCN(C(=O)C7(O)CC7)CC6)c5)ccc2c34)C(=O)N1 (stereo not shown)	NCI-H929			0.09
CCNC(=O)Nc1nc2cc(-c3ccc4ncn(Cc5ccccc5)c(=O)c4c3)ccc2s1	PC-9	MTT	72 h	> 20000
O=C1CCC(N2C(=O)c3cccc4c(Cc5cnn(C6CCN(C(=O)CO)CC6)c5)ccc2c34)C(=O)N1 (stereo not shown)	NCI-H929			0.16
Nc1ccccc1NC(=O)c1ccc(Cn2cnc3c(Nc4ccc(Cl)cc4)ncnc32)cc1	Raji	MTT	72 h	110
COc1cccc(NC(=O)Nc2nc3cc(-c4ccc5ncn(CC(=O)N6CCOCC6)c(=O)c5c4)ccc3s2)c1	PC-9	MTT	72 h	> 20000
COc1cccc2c1C(=O)c1c(O)c3c(c(O)c1C2=O)C[C@@](O)(C(=O)CO)C[C@@H]3O[C@H]1C[C@H](N)[C@H](O)[C@H](C)O1	DOHH-2		96 h	10000
Cc1sc2c(c1C)C(c1ccc(Cl)cc1)=N[C@@H](CC(=O)NCCCCNC(=O)COc1cccc3c1C(=O)N(C1CCC(=O)NC1=O)C3=O)c1nnc(C)n1-2 (stereo partly shown)	AGS	CCK-8	72 h	5120
CC(C)(O)C(=O)N1CCC(n2cc(Cc3ccc4c5c(cccc35)C(=O)N4C3CCC(=O)NC3=O)cn2)CC1 (stereo not shown)	NCI-H929			0.19
CN(C)CCn1cnc2ccc(-c3ccc4sc(NC(=O)Nc5ccc(F)cc5)nc4c3)cc2c1=O	PC-9	MTT	72 h	4870
Nc1ccccc1NC(=O)c1ccc(Cn2cnc3c(Nc4ccc(Br)cc4F)ncnc32)cc1	Raji	MTT	72 h	120
O=C(Nc1ccc(C(F)(F)F)cc1)Nc1nc2cc(-c3ccc4ncn(CCN5CCOCC5)c(=O)c4c3)ccc2s1	PC-9	MTT	72 h	> 20000
O=C1CCC(N2C(=O)c3cccc4c(Cc5cnn(C6CCN(C(=O)CS)CC6)c5)ccc2c34)C(=O)N1 (stereo not shown)	NCI-H929			1.23
O=C(NO)c1ccc(Cn2cnc3c(Nc4ccc(F)c(Cl)c4)ncnc32)cc1	Raji	MTT	72 h	870
COc1ccc(NC(=O)Nc2nc3cc(-c4ccc5ncn(CCN(C)C)c(=O)c5c4)ccc3s2)cc1	PC-9	MTT	72 h	> 20000
Nc1cccc2c1CN(C1CCC(=O)NC1=O)C2=O (stereo not shown)	NCI-H929			> 50
O=C(NO)c1ccc(Cn2cnc3c(Nc4cccc([N+](=O)[O-])c4)ncnc32)cc1	Raji	MTT	72 h	300
Cc1nc(Nc2ncc(C(=O)Nc3c(C)cccc3Cl)s2)cc(N2CC[C@H](O)C2)n1	Raji	ATP luminescence	72 h	> 10000
O=C1CCC(N2Cc3c(OCc4ccc(CN5CCNCC5)cc4)cccc3C2=O)C(=O)N1 (stereo not shown)	NCI-H929			20.4
CCCC(=O)Nc1nc2cc(-c3ccc4ncn(Cc5ccccc5)c(=O)c4c3)ccc2s1	PC-9	MTT	72 h	> 20000
